A selection: hits, their analogues and other compounds. The true share with any hit is near 1.5%.
EBI2 block = EBI2 receptor antagonists, beta-arrestin recruitment, primary screen, cell-based, luminescence, 7a,25-OHC stimulation, uHTS | G-protein coupled receptor 183 (Homo sapiens), P32249 | 7a,25-OHC stimulated | inhibition, % at 5 µM | 360,000 compounds, 0.81% hits | AID 651636, 2012; in the data active = inhibition above about 38%;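 also: enzyme fragment complementation signal reports receptor beta-arrestin coupling in cells; 0% = agonist plus DMSO wells and 100% = wells without agonist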
CCR6 antagonist = CCR6 receptor antagonists, primary screen, cell-based, CHO-K1, luminescence, beta-arrestin, uHTS; C-C chemokine receptor type 6 (Homo sapiens), P51684; CHO-K1 CCR6 PathHunter beta-arrestin, CCL20-stimulated; inhibition, % at 20 µM; 340,000 compounds, 0.49% hits; AID 493098, 2011;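 active = compounds whose inhibition of the agonist-driven luminescence signal at 20 µM reaches about 50%, limit read from the data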;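 also: cells stimulated with CCL20 at 14 nM final; plate controls were DMSO with CCL20 for no effect and DMSO without agonist for full effect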
APJ antagonist = antagonists of human apelin receptor APJ, primary screen, CHO-K1 cells, beta-arrestin complementation, luminescence; P35414; inhibition, % at 20 µM; 330,000 compounds, 0.32% hits; AID 2521, 2010;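 active = inhibition above about 40% at 20 µM, limit read from the data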;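 also: cells challenged with 10 nM apelin-13 agonist together with compound; plate controls were apelin-13 plus DMSO wells for no effect and DMSO wells lacking apelin-13 for full effect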
Target sequence (P35414 whole entry, looked up): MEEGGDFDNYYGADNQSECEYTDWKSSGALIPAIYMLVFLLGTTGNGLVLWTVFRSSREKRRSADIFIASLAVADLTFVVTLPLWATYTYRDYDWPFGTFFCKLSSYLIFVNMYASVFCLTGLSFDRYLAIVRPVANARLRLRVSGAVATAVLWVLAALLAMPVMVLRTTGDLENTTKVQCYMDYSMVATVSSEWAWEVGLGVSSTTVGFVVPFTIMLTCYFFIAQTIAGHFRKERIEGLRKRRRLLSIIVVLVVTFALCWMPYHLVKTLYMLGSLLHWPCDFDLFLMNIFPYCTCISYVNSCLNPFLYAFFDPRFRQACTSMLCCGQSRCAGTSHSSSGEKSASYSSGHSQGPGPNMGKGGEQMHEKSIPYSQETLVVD
iPSC survival up = enhancers of single-cell hiPSC survival, primary screen, ATPlite luminescence | 360,000 compounds, 0.044% hits | survival enhancement, % at 20 µM | AID 602274, 2012 | 100% = ROCK inhibitor wells, 0% = DMSO; in the data active = survival enhancement above about 18%;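 also: cells exposed to compounds for 16 hours before the ATP read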
CXCR6 inh = CXCR6 receptor inhibitors, primary screen, cell-based, beta-arrestin, luminescence, CHO-K1 PathHunter, 1536-well; inhibition, % at 20 µM; 360,000 compounds, 0.36% hits; in the data active = inhibition above about 34%, passing the limit was not always enough;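 also: antagonist mode with CXCL16 agonist at 10 nM final; 0% = 10 nM CXCL16 with DMSO and 100% = unstimulated wells without agonist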
APJ ag = agonists of human apelin receptor APJ, primary screen, CHO-K1 cells, PathHunter beta-arrestin, luminescence; 330,000 compounds, 0.11% hits; P35414; 0% DMSO wells, 100% apelin; activation, % at 20 µM;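 active = activation more than six SD over the plate average, tested at 20 µM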;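 also: 0% = DMSO alone and 100% = apelin-13 at 10 nM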
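Assay system – PathHunter CHO-K1 APJ (AGTRL-1) beta-arrestin reporter cells · Compound – one dose, 20 µM compound, 1% DMSO · Timing – compound 90 min 25 °C, reagent 1 h · Measured by – luminescence from split beta-galactosidase complementation, Galacton Star/Emerald II substrate · Measure – beta-arrestin recruitment to APJ as agonist activity, luminescent signal · Benchmarks – DMSO vs Apelin-13 10 nM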
EBI2 conf = EBI2 antagonist hit retest, beta-arrestin, confirmation, cell-based, single concentration, luminescence, 7a,25-OHC stimulation. 7a,25-OHC antagonism. inhibition, % at 5 µM. 2,400 compounds, 29% hits. shares compounds with EBI2 block;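 active = inhibition of at least 50%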
EBI2 agonist = EBI2 agonist activity of antagonist hits, confirmation, counter-screen for EBI2 antagonist project, cell-based, single concentration, agonist mode, luminescence. shares compounds with EBI2 block. EBI2-expressing cells, 60 min; 0% vehicle, 100% 7α,25-dihydroxycholesterol control. activation, % at 5 µM. 2,400 tested, under 10 active;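 active = activation of at least 50%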
bGal cs = E. coli beta-galactosidase enzyme inhibition, confirmation, counter-screen for EBI2 antagonist project, biochemical, luminescence, single concentration. inhibition, % at 5 µM. purified beta-galactosidase, luminescent Galacton Star, 15 min. 2,400 compounds, 1% hits. AID 652176, 2013. shares compounds with EBI2 block;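 active = replicate-average signal at least 3 plate SD below neutral wells, shown as high inhibition, flagging enzyme-inhibiting false positives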;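 also: 0% = DMSO wells with enzyme and 100% = wells lacking enzyme; higher means stronger loss of beta-gal luminescence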
Starred values were filed as active, the others as inactive; · = no result given.

SMILES	EBI2 block	CCR6 antagonist	APJ antagonist	iPSC survival up	CXCR6 inh	APJ ag	EBI2 conf	EBI2 agonist	bGal cs
O=C(CSc1ccc(Br)cc1)N1CCOCC1	11.9	-0.3	3.9	0.2	0.7	1.4	·	·	·
CC1CC(=O)C2=C(C1)Nc1ccccc1N=C2 (stereo not drawn)	-2.5	4.4	21.5	-3.1	-8.9	-1.8	·	·	·
COc1ccc(Cn2c3ccc(OC)cc3c3nc4ccccc4nc32)cc1	52.9*	2.1	9.1	-2.6	-4.3	-4.2	21.5	-0.6	-14.0
CCOC(=O)C1CCN(C(=O)CSc2ccc(Br)cc2)CC1	83.7*	1.2	-10.6	-0.9	6.6	-2.1	54.3*	1.2	4.9
CC(=O)NS(=O)(=O)c1ccc(N=c2ssc3c2-c2cc(C)c(C)cc2NC3(C)C)cc1	0.0	9.3	12.2	5.3	4.1	-2.3	·	·	·
CCOc1ccc(NC(=O)CN2CCN(CC(=O)Nc3cccc(F)c3)CC2)cc1	-0.2	15.8	7.9	-3.2	0.3	3.5	·	·	·
S=C(NCc1cccnc1)Nc1ccc(Oc2ccc(Cl)cc2)cc1	45.5*	11.2	-4.0	-0.4	0.7	7.4	21.8	-1.8	-10.0
CSc1ccc(C2=CC(=O)C[C@H](c3ccc(Cl)cc3)C2)cc1	66.8*	17.2	2.8	-0.1	5.6	-4.5	51.8*	2.1	5.5
O=C(Cc1ccccc1)NC(=S)Nc1ccc2oc(-c3ccccc3F)nc2c1	38.9*	35.7	8.8	1.5	11.5	-2.3	22.2	-0.2	6.2
Cc1cccc(OCC(=O)N/N=C/c2cn[nH]c2-c2ccc(Cl)c(Cl)c2)c1	38.9*	-6.3	-9.6	6.2	-15.4	9.0	1.3	-0.3	-10.9
CCc1ccc2c(c1)/C(=N/N(C)C(=S)NC)C(=O)N2	0.4	8.2	16.3	2.5	0.3	-1.9	·	·	·
O=C(CSC1CN(C(c2ccccc2)c2ccccc2)C1)N/N=C/c1ccccc1	48.9*	16.1	-4.4	-0.2	11.0	-4.0	34.6	-0.8	-10.0
COCCN(C(=O)c1oc2ccccc2c1COC)c1c(N)n(CC(C)C)c(=O)[nH]c1=O	-5.3	1.9	10.9	0.0	1.0	-2.5	·	·	·
CC1=CC(=Nc2c(C)n(C)n(-c3ccccc3)c2=O)C=C(C)C1=O	3.7	24.3	19.5	-0.9	16.6	-2.2	·	·	·
O=C1OCCC1Sc1nnc(-c2ccccc2Cl)n1Cc1ccccc1 (stereo not drawn)	53.5*	-5.1	4.6	0.4	4.1	-3.1	12.0	-0.4	-7.4
COc1ccc(Cl)cc1NC(=O)CN(C)C(=O)CN1C(=O)NC(C)(c2ccc3ccccc3c2)C1=O (stereo not drawn)	-5.0	-4.2	·	-1.2	4.9	·	·	·	·
COc1cc(C(=O)N2CCN(S(=O)(=O)c3ccc(C)cc3C)CC2)ccc1OCC(=O)N1CCOCC1	3.9	8.2	15.3	-0.5	2.3	-3.6	·	·	·
CCOc1ccc(C=NNc2ccc(S(=O)(=O)Nc3ccccc3C(=O)O)cc2[N+](=O)[O-])cc1	8.2	·	24.9	0.5	24.3	-9.3	·	·	·
Cc1ccc(/C=N/NC(=O)Cc2cccn2C)cc1	45.9*	9.8	0.1	0.0	-7.8	0.0	32.2	-1.3	-12.3
O=C(NC1CCCC1)C1CCN(C(=O)c2ccc(-c3ccccc3)cc2)CC1	49.4*	-1.4	6.0	-0.9	-3.9	-2.2	38.8	-1.3	-8.9

Screens from PubChem BioAssay.
